ChEMBL document CHEMBL1165906, “Cytotoxic N-(fluorenyl-9-methoxycarbonyl) (Fmoc)-dipeptides: structure-activity relationships and synergistic studies” (Eur J Med Chem, 2010)
Calls of active or inactive are those of the source. The calls are words filed in the database; no cut-off is given here.

Assays:
[1] = system: MDA-MB-231; test: Cytotoxicity against human MDA-MB-231 cells after 72 hrs by MTT assay; assay type: functional, cell-based; settings: MDA-MB-231, 72 h
Summary of the method: (§1)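 Freshly trypsinized cells were seeded at 5000–10,000 per well in 96-well plates. […] Attached cells were given MTT (0.5 mg/ml, 1 h), solubilized in DMSO and read at 550 nm. IC₅₀ came from survival curves as mean ± S.E.M., n = 2.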

[2] = Cytotoxicity against human Hep3B cells after 72 hrs by MTT assay; assay type: functional, cell-based, Hep 3B2
Summary of the method: (§2)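 Freshly trypsinized cells were seeded at 5000–10,000 per well in 96-well plates. Attached cells were given MTT (0.5 mg/ml, 1 h), solubilized in DMSO and read at 550 nm. IC₅₀ came from survival curves as mean ± S.E.M., n = 2.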

[3] = system: MCF7; test: Cytotoxicity against human MCF7 cells after 72 hrs by MTT assay; assay type: functional, cell-based; settings: MCF7, 72 h; summary of the method: as §1
[4] = system: HepG2; test: Cytotoxicity against human HepG2 cells after 72 hrs by MTT assay; assay type: functional, cell-based; settings: HepG2, 72 h; summary of the method: as §2
[5] = system: A549; test: Cytotoxicity against human A549 cells after 72 hrs by MTT assay; assay type: functional, cell-based; settings: A549, 72 h; summary of the method: as §1
[6] = system: Ca9-22; test: Cytotoxicity against human Ca9-22 cells after 72 hrs by MTT assay; assay type: functional, cell-based; settings: Ca9-22, 72 h; summary of the method: as §1
[7] = system: Hepatitis C virus; test: Antiviral activity against HCV infected in human Huh7 cells assessed as inhibition of viral replication at 10 uM after 4 days; assay type: functional, Hepacivirus hominis; settings: Huh-7, 96 h
Summary of the method: (§3)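 Ava5 cells, Huh-7 hepatoma cells carrying a subgenomic HCV replicon, seeded at 5 ×10⁴ per well in 24-well plates and treated for 4 days. Cell extracts were normalized by protein assay and 5 µg was run on 8% SDS-PAGE and transferred to PVDF. Blots were blocked in 5% skim milk and probed for NS3 with GAPDH as loading control. Signals came from HRP secondaries and ECL and were quantified by densitometry.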

[8] = system: Hepatitis C virus; test: Antiviral activity against HCV infected in human Huh7 cells assessed as inhibition of viral replication at 5 uM after 4 days; assay type: functional, organism-based; settings: Hepacivirus hominis, Huh-7; summary of the method: as §3

SMILES | IC50 [1] [µM] | IC50 [2] [µM] | IC50 [3] [µM] | IC50 [4] [µM] | IC50 [5] [µM] | IC50 [6] [µM] | inhibition at 10 µM [7] [%] | inhibition [8]
CC(C)[C@H](NC(=O)OCC1c2ccccc2-c2ccccc21)C(=O)N[C@H](COC(=O)c1ccccc1)Cc1ccccc1 | > 55 | > 55 | > 55 | > 55 | > 55 | – | – | –
O=C(N[C@@H](Cc1ccccc1)C(=O)N[C@@H](CO)Cc1ccccc1)OCC1c2ccccc2-c2ccccc21 | > 55 | > 55 | > 55 | > 55 | > 55 | > 55 | – | –
O=C(N[C@@H](Cc1ccccc1)C(=O)N[C@@H](COC(=O)c1ccccc1)Cc1ccccc1)OCC1c2ccccc2-c2ccccc21 | > 55 | > 55 | > 55 | – | – | > 55 | – | –
O=C(N[C@@H](Cc1ccc(O)cc1)C(=O)N[C@H](COC(=O)c1ccccc1)Cc1ccccc1)OCC1c2ccccc2-c2ccccc21 | – | – | – | > 55 | – | – | – | –
O=C(N[C@@H](Cc1ccc2ccccc2c1)C(=O)N[C@H](CO)Cc1ccccc1)OCC1c2ccccc2-c2ccccc21 | > 55 | > 55 | > 55 | – | – | – | – | –
O=C(N[C@@H](Cc1c[nH]c2ccccc12)C(=O)N[C@@H](COC(=O)c1ccccc1)Cc1ccccc1)OCC1c2ccccc2-c2ccccc21 | – | – | – | – | – | – | 72 | inactive
CC(=O)OC[C@@H](Cc1ccccc1)NC(=O)[C@H](Cc1ccc2ccccc2c1)NC(=O)OCC1c2ccccc2-c2ccccc21 | > 55 | – | – | – | – | – | – | –
CC(C)[C@H](NC(=O)OCC1c2ccccc2-c2ccccc21)C(=O)N[C@@H](CO)Cc1ccccc1 | > 55 | – | > 55 | – | > 55 | – | – | –
CC(=O)OC[C@H](Cc1ccccc1)NC(=O)[C@@H](NC(=O)OCC1c2ccccc2-c2ccccc21)C(C)C | > 55 | > 55 | > 55 | – | > 55 | > 55 | – | –
O=C(N[C@@H](Cc1ccc(O)cc1)C(=O)N[C@@H](COC(=O)c1ccccc1)Cc1ccccc1)OCC1c2ccccc2-c2ccccc21 | > 55 | > 55 | > 55 | > 55 | – | – | 87 | inactive
CC(=O)OC[C@H](Cc1ccccc1)NC(=O)[C@H](Cc1c[nH]c2ccccc12)NC(=O)OCC1c2ccccc2-c2ccccc21 | – | > 55 | > 55 | – | – | – | – | –
O=C(N[C@@H](Cc1ccc2ccccc2c1)C(=O)N[C@@H](CO)Cc1ccccc1)OCC1c2ccccc2-c2ccccc21 | > 55 | – | > 55 | – | > 55 | – | – | –
CC(=O)OC[C@@H](Cc1ccccc1)NC(=O)[C@H](Cc1ccccc1)NC(=O)OCC1c2ccccc2-c2ccccc21 | – | – | > 55 | – | – | – | – | –
O=C(N[C@@H](Cc1c[nH]c2ccccc12)C(=O)N[C@H](CO)Cc1ccccc1)OCC1c2ccccc2-c2ccccc21 | > 55 | > 55 | > 55 | – | – | > 55 | – | –
O=C(N[C@@H](Cc1ccccc1)C(=O)N[C@H](COC(=O)c1ccccc1)Cc1ccccc1)OCC1c2ccccc2-c2ccccc21 | > 55 | > 55 | > 55 | > 55 | – | > 55 | – | –
CC(=O)OC[C@H](Cc1ccccc1)NC(=O)[C@H](Cc1ccc(O)cc1)NC(=O)OCC1c2ccccc2-c2ccccc21 | > 55 | > 55 | > 55 | – | > 55 | > 55 | – | –
CC(C)[C@H](NC(=O)OCC1c2ccccc2-c2ccccc21)C(=O)N[C@@H](COC(=O)c1ccccc1)Cc1ccccc1 | > 55 | – | > 55 | > 55 | > 55 | – | – | –
CC(C)[C@H](NC(=O)OCC1c2ccccc2-c2ccccc21)C(=O)N[C@H](CO)Cc1ccccc1 | > 55 | > 55 | > 55 | – | > 55 | – | – | –
O=C(N[C@@H](Cc1ccc2ccccc2c1)C(=O)N[C@@H](COC(=O)c1ccccc1)Cc1ccccc1)OCC1c2ccccc2-c2ccccc21 | > 55 | – | – | – | – | – | – | –
CC(=O)OC[C@H](Cc1ccccc1)NC(=O)[C@H](Cc1ccccc1)NC(=O)OCC1c2ccccc2-c2ccccc21 | > 55 | > 55 | > 55 | > 55 | – | > 55 | – | –
CC(=O)OC[C@@H](Cc1ccccc1)NC(=O)[C@H](Cc1ccc(O)cc1)NC(=O)OCC1c2ccccc2-c2ccccc21 | > 55 | – | > 55 | – | > 55 | – | – | –
O=C(N[C@@H](Cc1ccc(O)cc1)C(=O)N[C@H](CO)Cc1ccccc1)OCC1c2ccccc2-c2ccccc21 | > 55 | – | > 55 | – | > 55 | – | – | –
O=C(N[C@@H](Cc1ccccc1)C(=O)N[C@H](CO)Cc1ccccc1)OCC1c2ccccc2-c2ccccc21 | > 55 | > 55 | > 55 | > 55 | > 55 | > 55 | – | –
O=C(N[C@@H](Cc1ccc2ccccc2c1)C(=O)N[C@H](COC(=O)c1ccccc1)Cc1ccccc1)OCC1c2ccccc2-c2ccccc21 | > 55 | > 55 | > 55 | > 55 | > 55 | > 55 | – | –
CC(=O)OC[C@H](Cc1ccccc1)NC(=O)[C@H](Cc1ccc2ccccc2c1)NC(=O)OCC1c2ccccc2-c2ccccc21 | – | > 55 | – | – | – | – | – | –
COc1cccc2c1C(=O)c1c(O)c3c(c(O)c1C2=O)C[C@@](O)(C(=O)CO)C[C@@H]3O[C@H]1C[C@H](N)[C@H](O)[C@H](C)O1 [DOXORUBICIN] | 0.1 | – | – | – | 0.4 | 1.3 | – | –
